# Entries after “also recorded” stand apart in the source; their conditions may differ.
# How the values were obtained:
# [1] = Effect of efavirenz on R‐ and S‐PZQ pharmacokinetics; type: in vivo, healthy male participants (human); conditions: for AUCt0‐tlast, Geo Mean / C max, Geo Mean / Clearance/F, Geo Mean / Elimination rate constant, Geo Mean / Half‐Life, Geo Mean / T max, Geo Mean / V d/F, Geo Mean / AUCinf, Geo Mean: plasma
# [2] = patients pre‐exposed to rifampicin; cited from earlier work
# [3] = Clinical safety assessments; type: in vivo, healthy male participants (human); conditions: for tolerability: healthy participants, result in words
# Summary of the method: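 Healthy young males (18–40 y, BMI 18–35) got a single oral test compound dose of 40 mg/kg by weight, then a 400 mg/day antiretroviral for 13 days under daily directly observed treatment. They stayed inpatient ≥24 h before and after dosing (days 1–3, 15–17). Vital signs were checked and adverse events or symptoms monitored. Examination, biochemistry, haematology, urinalysis and ECG were done at screening.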
# [4] = should be maintained for at least 4 h for efficacy; cited from earlier work
# [5] = Effect of ritonavir on R‐ and S‐PZQ pharmacokinetics; type: in vivo, healthy male participants (human); conditions: for AUCt0‐tlast, Geo Mean / C max, Geo Mean / Elimination rate constant, Geo Mean / Half‐Life, Geo Mean / T max, Geo Mean / V d/F, Geo Mean / AUCinf, Geo Mean / Clearance/F, Geo Mean: plasma; for effect of ritonavir on pharmacokinetics: result in words
# [6] = PZQ + Efavirenz (treatment): 40 mg/kg racemic PZQ after 400 mg efavirenz/day
# [7] = PZQ alone (reference), single oral 40 mg/kg racemic PZQ, efavirenz arm
# [8] = PZQ + Ritonavir (treatment): 40 mg/kg racemic PZQ after 100 mg ritonavir/day for 14 days
# [9] = PZQ + Ritonavir (treatment): 40 mg/kg racemic PZQ after 100 mg ritonavir/day for 14 days, 40 mg/kg
# [10] = PZQ alone (reference), single oral 40 mg/kg racemic PZQ, ritonavir arm
# [11] = PZQ alone (reference), single oral 40 mg/kg racemic PZQ, ritonavir arm, 40 mg/kg
compound,measurement,setting,value
"O=C(C1CCCCC1)N1CC(=O)N2CCc3ccccc3C2C1 (stereo not shown) [PZQ, praziquantel]",attainment of the MEC (1 µg/mL for at least 4 h),"[1]; PZQ with efavirenz, result in words",all participants failed to attain the MEC for more than the minimum 4 h
same,participants without detectable levels,[2],7 out of 10
same,tolerability,[3],generally well tolerated
same,minimum effective concentration (MEC),[4],1 µg/mL
O=C(C1CCCCC1)N1CC(=O)N2CCc3ccccc3[C@@H]2C1 [R‐Praziquantel],"AUCt0‐tlast, Geo Mean",[1]; [6],248.02 ng·h/mL
same,"C max, Geo Mean",[1]; [6],104.32 ng/mL
same,"Clearance/F, Geo Mean",[1]; [6],8449.32 L/h
same,"Elimination rate constant, Geo Mean",[1]; [6],0.25 h⁻¹
same,"Half‐Life, Geo Mean",[1]; [6],2.76 h
same,"T max, Geo Mean",[1]; [6],1.64 h
same,"V d/F, Geo Mean",[1]; [6],33637.78 L
same,"AUCinf, Geo Mean","[1]; PZQ + Efavirenz (treatment): 40 mg/kg racemic PZQ after 400 mg efavirenz/day, 40 mg/kg",281.43 ng·h/mL
same,"AUCinf, Difference observed",[1]; PZQ + efavirenz vs PZQ alone,−74.36%
same,"AUCinf, Treatment/reference GMR",[1]; PZQ + efavirenz vs PZQ alone,23.20%
same,"AUCt0‐tlast, Difference observed",[1]; PZQ + efavirenz vs PZQ alone,−76.90%
same,"AUCt0‐tlast, Treatment/reference GMR",[1]; PZQ + efavirenz vs PZQ alone,21.75%
same,"C max, Difference observed",[1]; PZQ + efavirenz vs PZQ alone,−82.52%
same,"C max, Treatment/reference GMR",[1]; PZQ + efavirenz vs PZQ alone,21.21%
same,"Clearance/F, Difference observed",[1]; PZQ + efavirenz vs PZQ alone,546.74%
same,"Elimination rate constant, Difference observed",[1]; PZQ + efavirenz vs PZQ alone,3.45%
same,"Half‐Life, Difference observed",[1]; PZQ + efavirenz vs PZQ alone,17.63%
same,"T max, Difference observed",[1]; PZQ + efavirenz vs PZQ alone,−18.22%
same,"V d/F, Difference observed",[1]; PZQ + efavirenz vs PZQ alone,280.92%
same,reduction in AUCinf (exposure) by efavirenz,[1]; PZQ + efavirenz vs PZQ alone,4 fold
same,"AUCinf, Geo Mean",[1]; [7],1213.15 ng·h/mL
same,"AUCt0‐tlast, Geo Mean",[1]; [7],1140.41 ng·h/mL
same,"C max, Geo Mean",[1]; [7],491.78 ng/mL
same,"Clearance/F, Geo Mean",[1]; [7],1960.10 L/h
same,"Elimination rate constant, Geo Mean",[1]; [7],0.26 h⁻¹
same,"Half‐Life, Geo Mean",[1]; [7],2.66 h
same,"T max, Geo Mean",[1]; [7],1.88 h
same,"V d/F, Geo Mean",[1]; [7],7507.98 L
same,change in the T max when co‐administered with efavirenz,[1]; result in words,no change
same,"AUCt0‐tlast, Geo Mean",[5]; [8],950.73 ng·h/mL
same,"C max, Geo Mean",[5]; [8],354.34 ng/mL
same,"Elimination rate constant, Geo Mean",[5]; [8],0.26 h⁻¹
same,"Half‐Life, Geo Mean",[5]; [8],2.71 h
same,"T max, Geo Mean",[5]; [8],1.53 h
same,"V d/F, Geo Mean",[5]; [8],8772.21 L
same,"AUCinf, Geo Mean",[5]; [9],1057.66 ng·h/mL
same,"Clearance/F, Geo Mean",[5]; [9],2241.23 L/h
same,"AUCinf, Difference observed",[5]; PZQ + ritonavir vs PZQ alone,17.62%
same,"AUCinf, Treatment/reference GMR",[5]; PZQ + ritonavir vs PZQ alone,104.41%
same,"AUCt0‐tlast, Difference observed",[5]; PZQ + ritonavir vs PZQ alone,22.8%
same,"AUCt0‐tlast, Treatment/reference GMR",[5]; PZQ + ritonavir vs PZQ alone,107.06%
same,"C max, Difference observed",[5]; PZQ + ritonavir vs PZQ alone,13.70%
same,"C max, Treatment/reference GMR",[5]; PZQ + ritonavir vs PZQ alone,114.88%
same,"Clearance/F, Difference observed",[5]; PZQ + ritonavir vs PZQ alone,4.36%
same,"Elimination rate constant, Difference observed",[5]; PZQ + ritonavir vs PZQ alone,26.08%
same,"Half‐Life, Difference observed",[5]; PZQ + ritonavir vs PZQ alone,−28.64%
same,"T max, Difference observed",[5]; PZQ + ritonavir vs PZQ alone,−15.46%
same,"V d/F, Difference observed",[5]; PZQ + ritonavir vs PZQ alone,−15.74%
same,effect of ritonavir on pharmacokinetics,"[5]; PZQ + ritonavir vs PZQ alone, listed as R‐PZQ",no significant effect; also recorded: did not have a significant inhibitory effect
same,"AUCt0‐tlast, Geo Mean",[5]; [10],888.02 ng·h/mL
same,"C max, Geo Mean",[5]; [10],308.44 ng/mL
same,"Elimination rate constant, Geo Mean",[5]; [10],0.19 h⁻¹
same,"Half‐Life, Geo Mean",[5]; [10],3.57 h
same,"T max, Geo Mean",[5]; [10],1.69 h
same,"V d/F, Geo Mean",[5]; [10],12034.61 L
same,"AUCinf, Geo Mean",[5]; [11],1012.96 ng·h/mL
same,"Clearance/F, Geo Mean",[5]; [11],2340.12 L/h
O=C(C1CCCCC1)N1CC(=O)N2CCc3ccccc3[C@H]2C1 [S‐Praziquantel],"AUCinf, Geo Mean",[1]; [6],871.84 ng·h/mL
same,"AUCt0‐tlast, Geo Mean",[1]; [6],826.17 ng·h/mL
same,"C max, Geo Mean",[1]; [6],329.98 ng/mL
same,"Clearance/F, Geo Mean",[1]; [6],2727.44 L/h
same,"Elimination rate constant, Geo Mean",[1]; [6],0.35 h⁻¹
same,"Half‐Life, Geo Mean",[1]; [6],2.00 h
same,"T max, Geo Mean",[1]; [6],1.81 h
same,"V d/F, Geo Mean",[1]; [6],7887.36 L
same,"AUCinf, Difference observed",[1]; PZQ + efavirenz vs PZQ alone,−75.26%
same,"AUCt0‐tlast, Difference observed",[1]; PZQ + efavirenz vs PZQ alone,−75.16%
same,"AUCt0‐tlast, Treatment/reference GMR",[1]; PZQ + efavirenz vs PZQ alone,15.26%
same,"C max, Difference observed",[1]; PZQ + efavirenz vs PZQ alone,−76.85%
same,"Clearance/F, Difference observed",[1]; PZQ + efavirenz vs PZQ alone,950.27%
same,"Elimination rate constant, Difference observed",[1]; PZQ + efavirenz vs PZQ alone,11.76%
same,"Half‐Life, Difference observed",[1]; PZQ + efavirenz vs PZQ alone,−15.83%
same,"T max, Difference observed",[1]; PZQ + efavirenz vs PZQ alone,−25.48%
same,"V d/F, Difference observed",[1]; PZQ + efavirenz vs PZQ alone,757.72%
same,"AUCt0‐tlast, Geo Mean",[1]; [7],5413.80 ng·h/mL
same,"C max, Geo Mean",[1]; [7],1991.32 ng/mL
same,"Clearance/F, Geo Mean",[1]; [7],419.40 L/h
same,"Elimination rate constant, Geo Mean",[1]; [7],0.31 h⁻¹
same,"Half‐Life, Geo Mean",[1]; [7],2.27 h
same,"T max, Geo Mean",[1]; [7],2.42 h
same,"V d/F, Geo Mean",[1]; [7],1373.82 L
same,"AUCinf, Geo Mean","[1]; PZQ alone (reference), single oral 40 mg/kg racemic PZQ, efavirenz arm, 40 mg/kg",5669.77 ng·h/mL
same,"AUCinf, Geo Mean",[5]; [8],7291.05 ng·h/mL
same,"AUCt0‐tlast, Geo Mean",[5]; [8],7083.71 ng·h/mL
same,"Clearance/F, Geo Mean",[5]; [8],325.12 L/h
same,"Elimination rate constant, Geo Mean",[5]; [8],0.38 h⁻¹
same,"Half‐Life, Geo Mean",[5]; [8],1.81 h
same,"T max, Geo Mean",[5]; [8],1.60 h
same,"V d/F, Geo Mean",[5]; [8],847.06 L
same,"C max, Geo Mean",[5]; [9],2336.96 ng/mL
same,"AUCinf, Difference observed",[5]; PZQ + ritonavir vs PZQ alone,69.84%
same,"AUCinf, Treatment/reference GMR",[5]; PZQ + ritonavir vs PZQ alone,175.49%
same,"AUCt0‐tlast, Difference observed",[5]; PZQ + ritonavir vs PZQ alone,71.88%
same,"AUCt0‐tlast, Treatment/reference GMR",[5]; PZQ + ritonavir vs PZQ alone,178.30%
same,"C max, Difference observed",[5]; PZQ + ritonavir vs PZQ alone,88.41%
same,"Clearance/F, Difference observed",[5]; PZQ + ritonavir vs PZQ alone,−44.37%
same,"Elimination rate constant, Difference observed",[5]; PZQ + ritonavir vs PZQ alone,34.38%
same,"Half‐Life, Difference observed",[5]; PZQ + ritonavir vs PZQ alone,−19.25%
same,"T max, Difference observed",[5]; PZQ + ritonavir vs PZQ alone,−24.58%
same,"V d/F, Difference observed",[5]; PZQ + ritonavir vs PZQ alone,−55.79%
same,effect of ritonavir on pharmacokinetics,[5]; PZQ + ritonavir vs PZQ alone,significant effect
same,"AUCinf, Geo Mean",[5]; [10],4154.79 ng·h/mL
same,"AUCt0‐tlast, Geo Mean",[5]; [10],3972.89 ng·h/mL
same,"Clearance/F, Geo Mean",[5]; [10],570.54 L/h
same,"Elimination rate constant, Geo Mean",[5]; [10],0.31 h⁻¹
same,"Half‐Life, Geo Mean",[5]; [10],2.25 h
same,"T max, Geo Mean",[5]; [10],2.20 h
same,"V d/F, Geo Mean",[5]; [10],1847.59 L
same,"C max, Geo Mean",[5]; [11],1174.93 ng/mL
O=C1Nc2ccc(Cl)cc2[C@@](C#CC2CC2)(C(F)(F)F)O1 [efavirenz],participants with mild dizziness,"[3]; efavirenz group, symptoms disappearing by day 5",33%
CC(C)c1nc(CN(C)C(=O)N[C@H](C(=O)N[C@@H](Cc2ccccc2)C[C@H](O)[C@H](Cc2ccccc2)NC(=O)OCc2cncs2)C(C)C)cs1 [ritonavir],tolerability,[3],generally well tolerated

# Reference: paper PMC8085964 (Pharmacology Research & Perspectives, 2021)
